Data set [1] can be described thus: Partition coefficient of the compound, log P. It counts as physicochemical. To be noted: octanol/water. In short, it runs like this: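 Experimental 1-octanol/water partition coefficient.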
Data set [2] deals with GABA-A receptor; anion channel. Kind of data set: Binding affinity to Wistar rat benzodiazepine receptor. It is filed as protein-complex assay. In short, it runs like this:
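Rat (male Wistar, 180-200 g) whole-brain membranes without cerebellum in 0.05 M Tris/HCl pH 7.7. Bound ligand separated on filters and counted by scintillation. IC50 from 6-10 concentrations, Ki by Cheng-Prusoff, at least four repeats averaged.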

The test system of data set [3] is Mus musculus. Kind of data set: Neurotoxicological activity in NMRI BR mice after ip administration by rotarod test. It counts as functional. In short, it runs like this:
(§1)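 Male mice (CF-1 at NIH; NMRI BR at elbion), trained beforehand, dosed i.p. Motor impairment was defined as failure to stay on a rod (6 rpm, 0.9 cm diameter) for 1 min in at least one of three trials. The same animals were tested at several times (≥3 doses, n = 8/group). TD50 at peak time by probit analysis.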

Data set [4] has as its system Mus musculus. Briefly: Anxiolytic activity in NMRI BR mice after ip administration by PTZ test. It is filed as functional. In short, it runs like this:
(§2)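 Male mice (NMRI BR at elbion, three per dose; CF-1 at NIH, up to five) given compound or vehicle i.p. at 30, 100, 300 mg/kg, 30 min and 4 h pretreatment. PTZ 85 mg/kg s.c. into neck, then 30 min observation for first generalized clonic seizure with loss of righting reflex.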

Data set [5] concerns Rattus norvegicus. Kind of data set: Anxiolytic activity in rat after oral administration by PTZ test. It counts as functional. The method, boiled down:
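Rats dosed orally. PTZ 70 mg/kg given s.c., then 30 min observation for first generalized clonic seizure with loss of righting reflex. Protection was measured at several pretreatment times (n = 3-4), and the peak time was used for the dose-response.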

Data set [6] deals with Mus musculus. Briefly: Anxiolytic activity in CF1 mice after ip administration by PTZ test. It counts as functional. In short, it runs like this: as §2
The test system of data set [7] is Rattus norvegicus. Briefly: Neurotoxicological activity in rat after oral administration by rotarod test. It is filed as functional. In short, it runs like this: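 Trained male rats dosed orally. Motor impairment was defined as failure to stay on a rod (8 rpm, 6 cm diameter) for 1 min in at least one of three trials. The same animals were tested at several time points (≥3 dose groups, n = 8/group). TD50 at time of peak neurotoxicity by probit analysis.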

In data set [8] the test system is Mus musculus. Kind of data set: Neurotoxicological activity in CF1 mice after ip administration by rotarod test. It is filed as functional. In short, it runs like this:
as §1

In data set [9] the test system is Rattus norvegicus. Kind of data set: Anxiolytic activity in rat after oral administration by vogel conflict test. It is filed as functional. To be noted: read-out: MED. The method, boiled down:
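Modified Vogel conflict test in rats after oral dosing. Water-deprived 24 h, trained to drink 5.0% glucose for 5 min, deprived a further 24 h. The 210 s test session had 30 s unpunished drinking, then 180 s with mild shock on touching the drinking tube. Punished and unpunished licks counted. Minimal effective dose reported.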

In data set [10] the test system is Cynomolgus monkey. Briefly: Plasma concentration in cynomolgus monkey at 5 mg/kg, po. On the set-up: dose 5 mg/kg, route oral. The following applies: in vivo. It is filed as ADME, organism-based, Macaca fascicularis.
The target of data set [11] is GABA-A receptor; anion channel (Rattus norvegicus) (UniProt O09028+P15431+P18506+P18508+P19969+P20236+P23574+P23576+P28471+P28473+P30191+P62813+P63079+P63138+Q91ZM7+Q9ES14). Briefly: Inhibition of Wistar rat benzodiazepine receptor at 2 uM. It is filed as protein-complex assay.

Where only a bound is given, the exact number is not on record here.

In data set [1], `O=C1C=C(N2CCOCC2)CN1c1ccc(F)c(Cl)c1` gave a logP of 2.2. In addition, in [2], the Ki is 2.05 µM. This compound also yielded a TD50 in data set [3] of under 100 mg/kg. Besides, in data set [4], it took a dose of 22.3 mg/kg to reach the 50% effect level (ED50).
For `O=C1N=C(N2CCOCC2)CN1c1ccc(I)cc1`, the logP in data set [1] stood at 1.7. In addition, the figures for the median effective dose (ED50) in data set [5] and in [6] were 50 mg/kg and 43 mg/kg, respectively. Besides, the values for the TD50 in data set [7] and in data set [8] were over 50 mg/kg and over 300 mg/kg, respectively.
Regarding `O=C1C2C=Nc3ccccc3C2=NN1c1ccc(Cl)cc1` (centres undefined) [CGS-9896], the ED50 in data set [5] was found to be 2.7 mg/kg; in [4] it was 1.36 mg/kg. For the same compound, in [2], the affinity, expressed as Ki, was 0.0024 µM. In addition, the results for the TD50 in data set [7] and in data set [3] were over 500 mg/kg and 302 mg/kg, respectively. Besides, the minimal effective dose in data set [9] was determined as 0.3 mg/kg. In data set [10], this compound gave a concentration of 27 nM.
In the case of `CN1C(=O)CN=C(c2ccccc2)c2cc(Cl)ccc21` [DIAZEPAM], the 50% effective dose (ED50) in data set [5] came out at 6.3 mg/kg; in data set [4], 0.4 mg/kg. Also, the TD50 in data set [7] was found to be 13 mg/kg; in data set [3] it was 2 mg/kg. Further, in [9], the minimal effective dose was found to be 1 mg/kg.
In data set [1], `O=C1C=C(N2CCCCCC2)CN1c1ccc(Cl)cc1` displayed a logP of 3.4. The compound further returned an inhibition constant (Ki) in data set [2] of 0.44 µM. Besides, the TD50 in data set [3] is over 100 mg/kg. The 50% effective dose (ED50) in data set [4] is 234 mg/kg.
Turning to `O=C1N=C(N2CCOCC2)CN1Cc1ccccc1Cl`, the logP in [1] was 1. In addition, the TD50 in [3] is over 300 mg/kg. For the same compound, the ED50 in data set [4] is over 300 mg/kg.
Turning to `O=C1C=C(N2CCOCC2)C(=O)N1c1ccc(F)cc1`, in data set [1], the logP turned out to be 1.5. Besides, the inhibition in data set [11] was under 20%. The same compound came in with a TD50 in data set [3] of over 100 mg/kg. In data set [4], the 50% effect level (ED50) was put at a dose of 128 mg/kg.
`O=C1C=C(N2CCOCC2)C(=O)N1c1ccc(Cl)cc1` showed a logP in [1] of 2.3. Further, the affinity in data set [2] corresponds to a Ki of 8.88 µM. For the same compound, the TD50 in [3] was over 300 mg/kg. In addition, in data set [4], the ED50 is 120 mg/kg.
As to `O=C1N=C(N2CCCCCCC2)CN1c1ccc(Cl)cc1`, the logP in data set [1] turned out to be 2.7. Also, in data set [3], the TD50 is over 300 mg/kg. Moreover, the ED50 in data set [4] is over 300 mg/kg.
On to `O=C1C=C(N2CCCC2)C(=O)N1c1ccc(Cl)cc1`, for which the lipophilicity (logP) in data set [1] amounted to 3. This compound also came in with an inhibition constant Ki in [2] of 3.26 µM. In addition, the TD50 in [3] was over 300 mg/kg. In addition, in [4], the ED50 was over 300 mg/kg.
Turning to `O=C1C=C(N2CCCC2)CN1c1ccc(Cl)cc1`, the ED50 is over 200 mg/kg in data set [5] and over 300 mg/kg in data set [4]. In [2], this compound displayed an inhibition constant (Ki) of 0.067 µM. In [3], this compound yielded a TD50 of over 300 mg/kg.
Turning to `Clc1ccc(-c2noc(N3CCOCC3)n2)cc1`, the log partition coefficient (logP) in [1] came to 3.1. Moreover, in data set [2], the Ki is 26.1 µM. The same compound displayed a TD50 in data set [3] of over 300 mg/kg. In data set [4], this compound gave a median effective dose (ED50) of over 300 mg/kg.
Regarding `O=C1N=C(N2CCCCCC2)CN1c1ccc(Cl)cc1`, in data set [2], the Ki was 11.6 µM. The TD50 in data set [3] is over 300 mg/kg. In data set [4], this compound came in with an ED50 of over 300 mg/kg.
For the compound `O=C1C=C(N2CCOCC2)CN1c1ccc(Cl)cc1`, in data set [1], the logP worked out at 1.9. In data set [2], the inhibition constant (Ki) is 0.141 µM. For the same compound, the TD50 in [7] was over 500 mg/kg; in [3] it was 97 mg/kg; in data set [8], 60.9 mg/kg. In addition, in data set [9], the minimal effective dose came to 10 mg/kg. The same compound came in with an ED50 in data set [4] of 10.9 mg/kg.
As for `Cc1ccc(N2CC(N3CCOCC3)=CC2=O)cc1`, the lipophilicity (logP) in [1] stood at 1.4. The same compound had a Ki in data set [2] of 0.344 µM. The compound also displayed a TD50 in data set [3] of 100 mg/kg. In [4], this compound displayed a median effective dose (ED50) of 89.3 mg/kg.
The compound `Clc1ccc(-c2cnn(-c3ccccn3)c2)cc1` displayed a logP in data set [1] of 4.3. In addition, the TD50 in data set [3] is over 300 mg/kg. The same compound gave a 50% effective dose (ED50) in data set [4] of over 300 mg/kg.
Consider `O=c1cc(-c2ccccc2)[nH]n1-c1ccc(Cl)cc1`, for which, in [1], the lipophilicity (logP) was determined as 2.6. For the same compound, the inhibition in data set [11] was under 20%. The same compound displayed a TD50 in [3] of over 300 mg/kg. The 50% effective dose (ED50) in data set [4] was over 300 mg/kg.
As to `O=C1C=C(c2ccc(Cl)cc2)C(=O)N1c1ccc(Cl)cc1`, in [1], the lipophilicity (logP) stood at 3. In data set [11], this compound registered an inhibition of under 20%. In addition, the TD50 in data set [3] was over 300 mg/kg. Further, the 50% effective dose (ED50) in data set [4] is over 300 mg/kg.
`CN(C1=NC(=O)N(c2ccc(Cl)cc2)C1)C1CCCCC1` yielded a logP in [1] of 2.7. In data set [3], this compound showed a TD50 of over 300 mg/kg. This compound gave an ED50 in [4] of over 300 mg/kg.

The values are drawn from ChEMBL document CHEMBL1138158, “Synthesis, pharmacology, and structure-activity relationships of novel imidazolones and pyrrolones as modulators of GABAA receptors” (J Med Chem, 2006).
